The values that follow come from PubChem BioAssay.

Experiment [1] in a line: inhibitors of TNFa-induced NFkB p65 translocation, primary screen, imaging, HUVEC, MLSMR starter and 10KST1 sets (AID 438;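 active means inhibition above 20% together with a positive visual image hit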;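 further: compound added about 3h40 before a 20 min TNFalpha stimulation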;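 on inhibition: signal is the nuclear over cytoplasmic p65 intensity ratio per well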). As to conditions: HUVEC TNFa-induced p65 nuclear translocation; cell count: measured here: nuclei count (cytotoxicity indicator), at 2.08 µM; inhibition: at 2 µM, stronger effect = higher value, 0% TNFa-plus-vehicle, 100% no-TNFa wells.
A short description of experiment [2]: endothelial E-selectin expression blockers – imaging, HUVEC, immunofluorescence, MLSMR starter and 10KST1 sets, primary screen (AID 487;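 active means visually confirmed hit in the image check and inhibition above 20%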;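 on inhibition: signal is fraction of cell area covered by stained E-selectin grains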;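 on nuclei count: 100% = median nuclei count of all wells on the same plate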). To be noted: HUVEC TNFalpha-induced E-selectin immunofluorescence imaging, at 2 µM; inhibition: stronger effect = higher value; nuclei count: measured here: cell number, toxicity.
A short description of experiment [3]: Primary imaging screen for DUSP6 inhibitors that restore phospho-Erk in transfected HeLa cells, chemical complementation (AID 609).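 On inhibition: phospho-Erk level distribution per well compared with pooled transfected vehicle control wells.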 To be noted: HeLa MKP-3 transfected, phospho-Erk imaging KS statistic, at 10 µM, cells stimulated with TPA for 15 min.
The target of experiment [4] is Dual specificity protein phosphatase 6 (Homo sapiens) (UniProt Q16828). The experiment is described as above. As to conditions: HeLa MKP-3 transfected, phospho-Erk imaging KS statistic; at 10 µM; stronger effect = higher value; cells stimulated with TPA for 15 min.
Experiment [5] has as its target Voltage-gated potassium channel subunit beta-2 (Rattus norvegicus) (UniProt P62483). Description: inhibitors of rat Kvbeta2 reductase activity – biochemical, NADPH fluorescence, primary screen (AID 622;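 active means fluorescence slope higher than the sample average by over 3 SD, cut at about -0.22 in these data, passing the limit was not always enough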;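 further: slope of raw intensity against log time taken from 70 to 1610 s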). To be noted: recombinant KvBeta, 4-cyanobenzaldehyde reduction, at 10 µM, stronger effect = higher value.
Experiment [6] shares this target. Description: enhancers of rat Kvbeta2 NADPH turnover – biochemical, NADPH fluorescence, primary screen (AID 623;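 active means NADPH fluorescence slope more negative than the mean of all samples by about 3 SD, 99.7% confidence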;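 further: fluorescence intensity change per second fitted from 20 to 320 s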). As to conditions: Recombinant KvBeta, NADPH fluorescence decrease slope, 10 min; at 10 µM; stronger effect = lower value.
The target in experiment [7] is Alpha-2C adrenergic receptor (Homo sapiens) (UniProt P18825). The experiment can be described thus: compounds altering alpha2C-coupled GIRK flux – cell-based, HEK293 alpha2C/GIRK1/2, thallium flux, primary screen (AID 624;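 active means fluorescence slope after compound addition differing from the mean of all screened samples at 99.7% confidence, in either direction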;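 further: slope of fluorescence ratio to pre-addition baseline per second over 15 to 24 s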). As to conditions: thallium flux BTC fluorescence, at 10 µM, actives lie on both sides.
The nature of experiment [8]: inhibitors of larval lipid processing in zebrafish, primary screen, whole organism, PED6 fluorescence, gall bladder and intestine (AID 686;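 active means a full or partial loss of lipid-probe fluorescence in the fish gall bladder, intestine or both, judged by eye; inactive means no fluorescence loss, or compound toxic to the fish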;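 further: signal comes from phospholipase A2 cleavage of quenched PED6 carried via bile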). To be noted: Zebrafish larvae PED6 lipid processing, fluorescence scoring; screened at 20 µM (by protocol). The gist of the method: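 Doses: 20 µM single dose. Test system: live zebrafish larvae aged 5-7 days, whole organism. Quantity: five larvae per well. Measured by: By-eye fluorescence microscopy. Reagent: ingested quenched lipid PED6 at 100 nM. Read-out: visual per-well fluorescence inhibition score. Times: overnight exposure of larvae to compound plus PED6.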

A short description of experiment [9]: loss of swimming-algae plug formation – whole organism, Chlamydomonas reinhardtii, WT vs cilia-less mutant, absorbance, 96-well, primary screen (AID 463189;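 active means inhibition at or above 50% relative to wild type and mutant plate controls; inactive means inhibition below 50%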;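 further: 0% = wild type cc124 cells in DMSO and 100% = ciliumless bld1 mutant cells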). As to conditions: Chlamydomonas reinhardtii gravitaxis, OD600 absorbance, 2 days; at 10 µM; stronger effect = higher value.
The mark [10] stands for this setting: measured here: cell density z-score.
[11] abbreviates: measured here: nuclear c-Myc green intensity z-score.
Setting [12] is: measured here: nuclear pErk red intensity z-score, stronger effect = higher value.

The source made the active and inactive calls.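 How the source made its calls, unless noted: active means compounds giving at least 50% inhibition in the cell-based MKP-3 phosphatase rescue imaging test; inactive means the rest.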

Sequence of Voltage-gated potassium channel subunit beta-2 (Rattus norvegicus) (P62483 whole entry, looked up): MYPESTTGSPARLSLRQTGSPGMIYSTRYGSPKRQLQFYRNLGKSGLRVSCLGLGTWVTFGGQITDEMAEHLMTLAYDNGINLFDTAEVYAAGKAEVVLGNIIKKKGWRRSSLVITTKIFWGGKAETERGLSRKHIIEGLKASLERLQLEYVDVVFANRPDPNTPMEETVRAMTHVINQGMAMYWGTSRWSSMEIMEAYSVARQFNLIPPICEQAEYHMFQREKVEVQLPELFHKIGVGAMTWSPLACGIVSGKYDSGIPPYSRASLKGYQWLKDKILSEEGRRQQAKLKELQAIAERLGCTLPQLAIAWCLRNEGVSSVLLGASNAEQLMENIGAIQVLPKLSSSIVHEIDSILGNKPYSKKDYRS
Sequence of Alpha-2C adrenergic receptor (Homo sapiens) (P18825 whole entry, looked up): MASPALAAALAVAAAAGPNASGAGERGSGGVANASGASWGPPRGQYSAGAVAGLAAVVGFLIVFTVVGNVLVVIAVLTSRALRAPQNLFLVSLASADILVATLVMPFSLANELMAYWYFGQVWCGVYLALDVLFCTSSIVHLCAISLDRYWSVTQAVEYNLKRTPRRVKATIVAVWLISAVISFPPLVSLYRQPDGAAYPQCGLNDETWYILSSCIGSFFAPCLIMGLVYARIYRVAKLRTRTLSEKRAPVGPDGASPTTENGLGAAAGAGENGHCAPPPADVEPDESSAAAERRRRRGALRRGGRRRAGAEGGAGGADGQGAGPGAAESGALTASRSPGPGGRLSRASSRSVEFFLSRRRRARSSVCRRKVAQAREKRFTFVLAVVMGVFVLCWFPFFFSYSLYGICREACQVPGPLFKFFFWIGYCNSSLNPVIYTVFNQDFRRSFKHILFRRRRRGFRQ
Sequence of Dual specificity protein phosphatase 6 (Homo sapiens) (Q16828 whole entry, looked up): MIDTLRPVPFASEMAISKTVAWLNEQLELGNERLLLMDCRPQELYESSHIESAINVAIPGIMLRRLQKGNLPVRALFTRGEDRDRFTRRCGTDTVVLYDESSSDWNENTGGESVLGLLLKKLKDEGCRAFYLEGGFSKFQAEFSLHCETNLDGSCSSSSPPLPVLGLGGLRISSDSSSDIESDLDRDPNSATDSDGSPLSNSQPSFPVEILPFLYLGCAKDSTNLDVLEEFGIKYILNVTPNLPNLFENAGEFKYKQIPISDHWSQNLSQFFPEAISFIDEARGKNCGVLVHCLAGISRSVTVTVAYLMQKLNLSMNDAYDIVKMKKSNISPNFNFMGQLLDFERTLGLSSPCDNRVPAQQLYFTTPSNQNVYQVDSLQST

The inhibition is the change of the read-out against control, counted positive when it falls. In the case of `COc1ccc(C2N3CC4(C)CN2CC(C)(C3)C4O)cc1OC` (stereo unspecified), the cell count in experiment [1] was determined as 348. The inhibition in [1] is -20.6% (inactive); in experiment [2] it was -105% (inactive); in experiment [4] it was -5.26% (inactive); in experiment [9], 37% (inactive). This molecule also returned a nuclei count in experiment [2] of 122%. Also, the z-score in experiment [3] (setting [10]) is 0.441; in experiment [3] (setting [11]), -1.49; in experiment [3] (setting [12]), -0.949. For the same molecule, the fluorescence slope in experiment [5] is -0.473 (inactive). In experiment [6], the NADPH fluorescence slope is -7.1e-05 (inactive). In experiment [7], the slope was 0.00557 (inactive). The call in [8] was inactive.
As to `Nc1nonc1OCCc1ccccc1`, the cell count in experiment [1] is 540. For the same molecule, the inhibition is -5.8% (inactive) in experiment [1], -31.5% (inactive) in experiment [2], -6.06% (inactive) in experiment [4] and -3.19% (inactive) in experiment [9]. Moreover, in [2], the nuclei count came to 160%. The z-score in [3] (setting [10]) came to 0.698; in experiment [3] (setting [11]), 1.41; in experiment [3] (setting [12]), 0.0192. Besides, the fluorescence slope in [5] is -0.439 (inactive). Further, in experiment [6], the NADPH fluorescence slope is -4.6e-05 (inactive). Besides, in experiment [7], the slope is 0.00604 (inactive). For the same molecule, in experiment [8], the molecule was classed as inactive.
As to `CSc1nc(N)nc(SCC(=O)OC(C)C)c1C#N`, the cell count in [1] turned out to be 394. Also, the inhibition was -11.8% (inactive) in [1], -26.4% (inactive) in [2], 0.671% (inactive) in experiment [4] and 72.2% (active) in experiment [9]. Besides, the nuclei count in [2] turned out to be 76.9%. In addition, the values for the z-score in [3] (setting [10]), in experiment [3] (setting [11]) and in experiment [3] (setting [12]) were -1.22, -0.698 and -1.26, respectively. Moreover, the fluorescence slope in experiment [5] was -0.371 (inactive). Also, the NADPH fluorescence slope in [6] was 5e-05 (inactive). In addition, in experiment [7], the slope was 0.00629 (inactive). Moreover, in experiment [8], the call was inactive.
`Cc1[nH]c2ccc3c(ncn3CCC#N)c2c1C`: in experiment [1], the cell count came to 616. In addition, the inhibition in experiment [1] is -7.5% (inactive); in experiment [2], -48.6% (inactive); in experiment [4], 18.2% (inactive); in [9], 11.7% (inactive). Besides, the nuclei count in experiment [2] turned out to be 166%. Further, the z-score in experiment [3] (setting [10]) is -0.136; in experiment [3] (setting [11]) it was 0.347; in experiment [3] (setting [12]) it was 0.974. Also, the fluorescence slope in [5] is -0.5 (inactive). The NADPH fluorescence slope in [6] was -3.5e-05 (inactive). Further, the slope in experiment [7] was 0.00512 (inactive). Further, the molecule was classed as inactive in experiment [8].
On to `COc1ccc(C(CC(=O)O)NC(=O)OC(C)(C)C)cc1` (stereo unspecified), for which the cell count in experiment [1] is 352. Also, the inhibition is -12.3% (inactive) in experiment [1], -60.6% (inactive) in experiment [2], -7.01% (inactive) in [4] and -3.6% (inactive) in experiment [9]. In addition, the nuclei count in [2] was 167%. Moreover, the values for the z-score in experiment [3] (setting [10]), in experiment [3] (setting [11]) and in experiment [3] (setting [12]) were 0.0535, 0.856 and 1.62, respectively. In experiment [5], the fluorescence slope is -0.414 (inactive). Also, in [6], the NADPH fluorescence slope was -0.000134 (inactive). Further, the slope in experiment [7] is 0.00454 (inactive). The outcome in [8] was inactive.
`CCC12CN3CC(CC)(CN(C1)C3c1c(O)ccc3ccccc13)C2=O` (stereo unspecified): in [1], the cell count came out at 585. Further, the inhibition in [1] is -1.9% (inactive); in [2], -44.2% (inactive); in [4], 9.82% (inactive); in [9] it was 6.95% (inactive). Besides, in experiment [2], the nuclei count worked out at 185%. Moreover, the z-score in experiment [3] (setting [10]) was -0.501; in experiment [3] (setting [11]), 0.162; in experiment [3] (setting [12]), 0.594. In experiment [5], the fluorescence slope was -0.336 (inactive). In addition, the NADPH fluorescence slope in experiment [6] is 5.6e-06 (inactive). Moreover, the slope in experiment [7] is 0.00425 (inactive). In experiment [8], the molecule was classed as inactive.
For the molecule `O=C1c2ccccc2C(=O)C1c1ccc2ccccc2n1`, the cell count in experiment [1] turned out to be 336. The inhibition in [1] was -17.4% (inactive); in experiment [2], -56% (inactive); in [4] it was -7.28% (inactive); in [9] it was -14.2% (inactive). Further, the nuclei count in experiment [2] turned out to be 109%. Further, the z-score in [3] (setting [10]) was -0.111; in experiment [3] (setting [11]) it was -0.223; in experiment [3] (setting [12]), 0.575. Besides, in experiment [5], the fluorescence slope was -0.43 (inactive). Moreover, the NADPH fluorescence slope in experiment [6] is -2.4e-05 (inactive). The slope in experiment [7] was 0.00379 (inactive). Further, in experiment [8], the molecule was classed as inactive.
